Publication PMC4828293 (Bioorganic & medicinal chemistry, 2015)
Entries after “also recorded” stand apart in the source; their conditions may differ. Like-named read-outs stand apart in the source and are kept apart here.

Experiments:
NCI-H460 (lung) = assay: SRB cytotoxicity assay, NCI-H460; type: cell-based, human; conditions: NCI-H460, 48 h, read-out: GI50 (μM) SRB assay NCI-H460
In short: (§1)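 Serial dilutions of the test compound were added to the cells for 48 h. Cells were then fixed with trichloroacetic acid, washed, dried and stained with sulforhodamine B. The dye was solubilised and read at 540 nm, normalised to 630 nm.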

DU-145 (prostate) = assay: SRB cytotoxicity assay, DU-145; type: cell-based, human; conditions: DU-145, 48 h, read-out: GI50 (μM) SRB assay DU-145
In short: as §1

SK-OV-3 (ovarian) = assay: SRB cytotoxicity assay, SK-OV-3; type: cell-based, human; conditions: SK-OV-3, 48 h, read-out: GI50 (μM) SRB assay SK-OV-3
In short: as §1

tubulin = assay: Inhibition of [3H]colchicine binding to tubulin; conditions: 1.0 μM tubulin, 5.0 μM [3H]colchicine
[1] = test system: human cancer cell lines [SK-OV-3 (ovarian), NCI-H460 (lung), and DU-145 (prostate)]; assay: SRB cytotoxicity assay, panel of three human cancer cell lines; type: cell-based; conditions: read-out: GI50 against two of the three cell lines
In short: as §1

[2] = test system: breast tumor bearing SCID mice; assay: Acute toxicity in breast tumor bearing SCID mice; type: in vivo; conditions: IP administration of saline solutions, doses up to 40 mg/kg
[3] = test system: MDA-MB-231-luc orthotopic human tumor xenografts; assay: In vivo dynamic bioluminescence imaging; design: species or system SCID mice
In short: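 Female SCID mice carried orthotopic mammary fat pad tumors grown from […] MDA-MB-231-Luc cells (stable lentiviral firefly luciferase) in 30% Matrigel, used at about 5 mm diameter. Under 2% isoflurane in O2, mice received D-luciferin 120 mg/kg in saline SC at the fore-back neck, and BLI images were taken over 35 min. The test compound (20, 30 or 40 mg/kg), saline, or CA4P 120 mg/kg was given IP immediately after baseline. BLI was repeated with fresh luciferin at 4 and 24 h, and light intensity-time curves were analysed.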

[4] = molecular target: purified bovine brain tubulin (Bos taurus, UniProt P81947+Q6B856); conditions: read-out: Inhibition of tubulin polymerization IC50 (μM) ± SD; cited from earlier work
purified bovine brain tubulin, sequence (P81947 whole entry): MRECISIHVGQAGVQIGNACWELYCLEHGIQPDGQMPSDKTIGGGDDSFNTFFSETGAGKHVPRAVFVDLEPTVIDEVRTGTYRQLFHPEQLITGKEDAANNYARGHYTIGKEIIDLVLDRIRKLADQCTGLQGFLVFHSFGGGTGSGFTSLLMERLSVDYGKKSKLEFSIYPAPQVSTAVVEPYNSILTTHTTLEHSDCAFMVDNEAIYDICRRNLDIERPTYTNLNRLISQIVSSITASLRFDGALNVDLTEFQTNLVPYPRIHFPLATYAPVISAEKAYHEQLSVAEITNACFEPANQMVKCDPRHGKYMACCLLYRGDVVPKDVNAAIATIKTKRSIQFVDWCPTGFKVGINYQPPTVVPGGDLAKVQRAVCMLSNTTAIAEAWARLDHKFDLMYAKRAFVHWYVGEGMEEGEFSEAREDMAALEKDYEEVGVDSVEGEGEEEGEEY
purified bovine brain tubulin, sequence (Q6B856 whole entry): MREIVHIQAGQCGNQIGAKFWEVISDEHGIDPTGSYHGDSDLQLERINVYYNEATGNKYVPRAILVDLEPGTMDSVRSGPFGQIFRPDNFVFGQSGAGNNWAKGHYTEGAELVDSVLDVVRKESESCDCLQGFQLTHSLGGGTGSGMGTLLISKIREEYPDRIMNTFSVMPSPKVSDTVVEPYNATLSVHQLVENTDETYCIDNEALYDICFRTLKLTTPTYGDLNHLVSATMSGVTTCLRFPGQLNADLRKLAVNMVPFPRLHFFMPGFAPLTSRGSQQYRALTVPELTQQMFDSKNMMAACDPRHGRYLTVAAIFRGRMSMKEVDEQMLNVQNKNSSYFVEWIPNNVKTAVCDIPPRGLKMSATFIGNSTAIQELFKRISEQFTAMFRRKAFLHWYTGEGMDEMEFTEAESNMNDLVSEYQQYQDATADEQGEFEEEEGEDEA

SMILES	GI50 (NCI-H460 (lung); Homo sapiens) [µM]	GI50 (DU-145 (prostate); Homo sapiens) [µM]	GI50 (SK-OV-3 (ovarian); Homo sapiens) [µM]	% Inhibition of colchicine binding ± SD (tubulin; 5 μM inhibitor)	other results
COc1ccc2c(c1OC)CCCC=C2c1cc(C(F)(F)F)cc(C(F)(F)F)c1 [Compound 34, 9-(3′,5′-Bis(trifluoromethyl)phenyl)-3,4-dimethoxy-6,7-dihydro-5H-benzo[7]annulene]	25.5	52.1	31.1	–	–
COc1ccc2c(c1O)CCCC=C2c1ccc(OC)c(OC)c1OC [Compound 71, 3-Methoxy-9-(2′,3, ′4′-trimethoxyphenyl)-6,7-dihydro-5H-benzo[7]annulen-4-ol]	–	–	–	–	GI50 (NCI-H460 (lung); average of n ≥ 3): 4.24 µM; GI50 (DU-145 (prostate); average of n ≥ 3): 7.54 µM; GI50 (SK-OV-3 (ovarian); average of n ≥ 3): 3.53 µM
COc1cc(C2=CCCCc3cc(O)ccc32)cc(OC)c1OC [Compound 68, 9-(3′,4′,5′-Trimethoxyphenyl)-6,7-dihydro-5H-benzo[7]annulen-3-ol]	0.647	1.02	0.527	27 ± 5 (5 μM) %	–
Oc1ccc2c(c1O)CCCC=C2c1cc(C(F)(F)F)cc(C(F)(F)F)c1 [Compound 66, 9-(3′,5′-Bis(trifluoromethyl)phenyl)-6,7-dihydro-5H-benzo[7]annulene-3,4-diol]	25	21.8	16.8	–	–
COc1ccc(C2=CCCCc3c2ccc(OC)c3OC)cc1 [Compound 36, 3,4-Dimethoxy-9-(4′-methoxyphenyl)-6,7-dihydro-5H-benzo[7]annulene]	33.4	48.3	20.5	–	–
COc1ccc2c(c1)CCCC=C2c1cc(OC)c(OC)c(OC)c1 [Compound 29, 3-Methoxy-9-(3′,4′,5′-trimethoxyphenyl)-6,7-dihydro-5H-benzo[7]annulene]	0.0527	0.0619	0.0516	72 ± 0.8%	% Inhibition of colchicine binding ± SD (tubulin; 1 μM inhibitor): 37 ± 5%
COc1ccc2c(c1O)CCCC=C2c1cc(C(F)(F)F)cc(C(F)(F)F)c1 [Compound 65, 9-(3′,5′-Bis(trifluoromethyl)phenyl)-3-methoxy-6,7-dihydro-5H-benzo[7]annulen-4-ol]	4.39	4.92	4.81	8.5 ± 4%	% Inhibition of colchicine binding ± SD (tubulin; 50 μM inhibitor): 37 ± 5%
COc1ccc2c(c1O)CCCC=C2c1ccccc1 [Compound 64, 3-Methoxy-9-phenyl-6,7-dihydro-5H-benzo[7]annulen-4-ol]	0.652	4.4	0.557	–	GI50 [1]: < 1000 nM
CCc1c(OC)ccc2c1CCCC=C2c1cc(OC)c(OC)c(OC)c1 [Compound 31, 4-Ethyl-3-methoxy-9-(3′,4′,5′-trimethoxyphenyl)-6,7-dihydro-5H-benzo[7]annulene]	0.763	1.51	0.568	–	GI50 [1]: < 1000 nM
COc1cc(C2=CCCCc3c2ccc(O)c3O)cc(OC)c1OC [Compound 70, 9-(3′,4′,5′-Trimethoxyphenyl)-6,7-dihydro-5H-benzo[7]annulene-3,4-diol]	0.691	1.53	0.346	–	–
COc1ccc2c(c1OP(=O)(O)O)CCCC=C2c1cc(C(F)(F)F)cc(C(F)(F)F)c1 [Compound 74, 9-(3′,5′-Bis(trifluoromethyl)phenyl)-3-methoxy-6,7-dihydro-5H-benzo[7]annulen-4-yl disodium phosphate]	–	–	–	–	GI50 (NCI-H460 (lung); average of n ≥ 3): 16.3 µM; GI50 (DU-145 (prostate); average of n ≥ 3): 17.5 µM; GI50 (SK-OV-3 (ovarian); average of n ≥ 3): 17.2 µM
COc1cc(C2CCCCc3c2ccc(OC)c3OP(=O)([O-])[O-])cc(OC)c1OC.[Na+].[Na+] (centres unmarked) [Compound 73, 2-Methoxy-5-(3′,4′,5′-trimethoxyphenyl)-6,7,8,9-tetrahydro-5H-benzo[7]annulen-1-yl disodium phosphate]	–	–	–	–	GI50 (NCI-H460 (lung); average of n ≥ 3): 0.145 µM; GI50 (DU-145 (prostate); average of n ≥ 3): 0.753 µM; acute toxicity over 24 h [2]: no obvious acute toxicity; effect on light emission (dynamic BLI) ([3]; 30 mg/kg, 4 h after administration): modest effect; reduction of the emitted BLI signal ([3]; 40 mg/kg IP in saline, 4 h after administration): about 50%; BLI signal recovery ([3]; 20, 30 or 40 mg/kg IP, within 24 h): generally returned to its original level; also recorded: substantial recovery; reduction of BLI signal ([3]; 20 or 30 mg/kg IP in saline, 4 h after administration): modest reduction; GI50 (SK-OV-3 (ovarian); average of n ≥ 3): 0.357 µM
COc1ccc(C2=CCCCc3c2ccc(OC)c3O)cc1 [Compound 67, 3-Methoxy-9-(4′-methoxyphenyl)-6,7-dihydro-5H-benzo[7]annulen-4-ol]	10.6	8.59	18.4	–	–
CCCc1c(OC)ccc2c1CCCC=C2c1cc(OC)c(OC)c(OC)c1 [Compound 32, 3-Methoxy-4-propyl-9-(3′,4′,5′-trimethoxyphenyl)-6,7-dihydro-5H-benzo[7]annulene]	3.32	6.03	2.96	–	–
COc1ccc(/C=C\c2cc(OC)c(OC)c(OC)c2)cc1O [CA4, combretastatin A-4, reference compound]	0.00223	0.00327	0.00455	–	% Inhibition of colchicine binding ± SD (tubulin; 1 μM inhibitor): 84 ± 3%
COc1ccc2c(c1C)CCCC=C2c1cc(OC)c(OC)c(OC)c1 [Compound 30, 3-Methoxy-4-methyl-9-(3′,4′,5′-trimethoxyphenyl)-6,7-dihydro-5H-benzo[7]annulene]	0.422	0.644	0.33	65 ± 0.6 (5 μM) %	–
COc1cc(C2=CCCCc3c2ccc(OC)c3OC)cc(OC)c1OC [Compound 35, 3,4-Dimethoxy-9-(3′,4′,5′-trimethoxyphenyl)-6,7-dihydro-5H-benzo[7]annulene]	0.593	0.708	0.277	30 ± 4%	% Inhibition of colchicine binding ± SD (tubulin; 50 μM inhibitor): 56 ± 4%
COc1ccc(C2=CCCCc3cc(OC)ccc32)cc1 [Compound 37, 3-Methoxy-9-(4′-methoxyphenyl)-6,7-dihydro-5H-benzo[7]annulene]	57.7	68.7	40.7	–	–
COc1ccc(/C=C\c2cc(OC)c(OC)c(OC)c2)cc1OP(=O)(O)O [CA4P, combretastatin A-4P, reference compound]	–	–	–	–	GI50 (NCI-H460 (lung); average of n ≥ 3): 0.00194 µM; GI50 (DU-145 (prostate); average of n ≥ 3): 0.00323 µM; IC50 [4]: > 40 µM; reduction of BLI signal / light emission ([3]; CA4P 120 mg/kg IP in saline, 4 h): greater than 90%; reduction of BLI signal (remained depressed) ([3]; CA4P 120 mg/kg IP in saline, after 24 h): > 75%; GI50 (SK-OV-3 (ovarian); average of n ≥ 3): 0.00119 µM
COc1ccc2c(c1O)CCCCC2c1cc(OC)c(OC)c(OC)c1 (centres unmarked) [Compound 72, 2-Methoxy-5-(3′,4′,5′-trimethoxyphenyl)-6,7,8,9-tetrahydro-5H-benzo[7]annulen-1-ol]	0.141	0.57	0.408	67 ± 0.6%	% Inhibition of colchicine binding ± SD (tubulin; 1 μM inhibitor): 21 ± 0.9%
COc1ccc2c(c1OC)CCCC=C2c1ccccc1 [Compound 28, 3,4-Dimethoxy-9-phenyl-6,7-dihydro-5H-benzo[7]annulene]	37.5	89.3	32.7	–	–
COc1ccc2c(c1)CCCC=C2c1ccc(OC)c(OC)c1OC [Compound 62, 3-Methoxy-9-(2′,3′,4′-trimethoxyphenyl)-6,7-dihydro-5H-benzo[7]annulene]	0.12	0.0562	0.0432	69 ± 3%	% Inhibition of colchicine binding ± SD (tubulin; 1 μM inhibitor): 36 ± 5%
COc1ccc2c(c1OC)CCCC=C2c1ccc(OC)c(OC)c1OC [Compound 61, 3,4-Dimethoxy-9-(2′,3′,4′-trimethoxyphenyl)-6,7-dihydro-5H-benzo[7]annulene]	10.5	26.2	6.96	–	–
